In ChEMBL document CHEMBL3352269, “Discovery of 2-Pyridylpyrimidines as the First Orally Bioavailable GPR39 Agonists” (ACS Med Chem Lett, 2014):

Legend:
[1] = Clearance in Sprague-Dawley rat at 2 mg/kg, iv administered as single dose; assay type: ADME, organism-based; parameters: dose 2 mg/kg, route intravenous; conditions: in vivo
Method in brief: (§1)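 Sprague–Dawley rats received a single iv dose of 2 mg/kg or an oral dose of 5 mg/kg. Vehicle was 10% NMP, 30% PEG200 and 5% Solutol in water. Clearance was taken from the iv arm and bioavailability from the oral arm.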

[2] = Oral bioavailability in Sprague-Dawley rat at 5 mg/kg; assay type: ADME, organism-based; conditions: in vivo; method in brief: as §1
[3] = target: T1, G-protein coupled receptor 39 (Mus musculus, UniProt Q5U431); assay: Agonist activity at mouse GPR39 by IP1 assay; assay type: functional
T1 sequence (Q5U431 whole entry): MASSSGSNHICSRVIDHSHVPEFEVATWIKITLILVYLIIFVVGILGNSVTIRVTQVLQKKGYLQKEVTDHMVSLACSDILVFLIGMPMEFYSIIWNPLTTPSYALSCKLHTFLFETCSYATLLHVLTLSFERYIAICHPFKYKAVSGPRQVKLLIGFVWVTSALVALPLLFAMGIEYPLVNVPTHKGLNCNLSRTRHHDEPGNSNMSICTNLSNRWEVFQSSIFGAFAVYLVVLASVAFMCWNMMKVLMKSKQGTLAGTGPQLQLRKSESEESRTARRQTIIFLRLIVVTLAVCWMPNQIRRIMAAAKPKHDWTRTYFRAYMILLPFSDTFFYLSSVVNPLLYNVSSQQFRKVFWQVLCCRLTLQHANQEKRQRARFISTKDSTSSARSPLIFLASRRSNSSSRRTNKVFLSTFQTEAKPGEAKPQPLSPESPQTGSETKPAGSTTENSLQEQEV
Method in brief: (§2)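 Gαq signalling read as inositol-1-phosphate (IP1) accumulation in HEK293 cells overexpressing human, mouse or rat GPR39. EC50 taken from an 11-point dose–response curve run in triplicate. Replicates range from 1 to 4, with standard deviation where available.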

Protein Gpr39 [4] = target: T2, Protein Gpr39 (Rattus norvegicus, UniProt A6QR73); assay: Agonist activity at rat GPR39 by IP1 assay; assay type: functional; method in brief: as §2
T2 sequence (A6QR73 whole entry): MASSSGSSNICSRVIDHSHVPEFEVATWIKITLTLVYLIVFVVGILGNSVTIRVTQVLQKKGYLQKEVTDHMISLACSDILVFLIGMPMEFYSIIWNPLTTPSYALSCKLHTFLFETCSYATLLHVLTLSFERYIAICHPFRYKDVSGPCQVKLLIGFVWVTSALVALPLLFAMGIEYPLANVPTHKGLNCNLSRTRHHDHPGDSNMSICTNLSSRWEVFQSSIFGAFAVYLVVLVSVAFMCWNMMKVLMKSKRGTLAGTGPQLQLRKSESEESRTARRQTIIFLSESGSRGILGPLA

[5] = target: T3, G-protein coupled receptor 39 (Homo sapiens, UniProt O43194); assay: Agonist activity at human GPR39 by IP1 assay; assay type: functional; method in brief: as §2
T3 sequence (O43194 whole entry): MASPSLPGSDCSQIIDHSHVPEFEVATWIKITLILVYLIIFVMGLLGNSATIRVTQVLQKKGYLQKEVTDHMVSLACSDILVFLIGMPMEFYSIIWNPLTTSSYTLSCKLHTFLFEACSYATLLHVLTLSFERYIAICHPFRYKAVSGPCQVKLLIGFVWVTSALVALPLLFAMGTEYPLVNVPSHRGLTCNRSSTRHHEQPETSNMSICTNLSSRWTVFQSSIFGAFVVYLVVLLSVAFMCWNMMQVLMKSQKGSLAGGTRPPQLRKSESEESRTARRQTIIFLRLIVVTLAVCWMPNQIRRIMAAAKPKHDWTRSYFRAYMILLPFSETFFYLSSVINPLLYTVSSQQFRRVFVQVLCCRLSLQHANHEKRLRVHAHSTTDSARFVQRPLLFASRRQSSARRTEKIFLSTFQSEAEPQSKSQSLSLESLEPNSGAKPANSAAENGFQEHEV

[6] = Hepatic clearance in rat liver microsomes; assay type: ADME
Method in brief: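 Predicted hepatic clearance calculated from intrinsic clearance in rat liver microsomes.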

[7] = Aqueous solubility at pH 6.8; assay type: physicochemical
[8] = target: T3, G-protein coupled receptor 39; assay: Agonist activity at human GPR39 expressed in HEK293 cells by IP1 assay; assay type: functional, cell-based; method in brief: as §2
[9] = target: T1, G-protein coupled receptor 39; assay: Agonist activity at mouse GPR39 expressed in HEK293 cells by IP1 assay; assay type: functional, cell-based; method in brief: as §2
[10] = target: T3, G-protein coupled receptor 39; assay: Agonist activity at human GPR39 expressed in HEK293 cells by cAMP assay; assay type: functional, cell-based
Method in brief: (§3)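 cAMP accumulation (Gαs signalling) in HEK293 cells overexpressing human GPR39. Dose–response curve run in triplicate, 1–16 replicates. EC50 derived from the curve. Percent efficacy is expressed relative to the cAMP response to 25 μM forskolin.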

[11] = target: T4, G-protein coupled receptor 39 (Homo sapiens) (UniProt O43194); assay: Agonist activity at human GPR39 expressed in HEK293 cells by cAMP assay relative to forskolin; assay type: functional, cell-based; method in brief: as §3
T4 sequence (whole entry): T3 sequence (O43194 whole entry)

Protein Gpr39 [12] = target: T2, Protein Gpr39; assay: Agonist activity at rat GPR39 expressed in HEK293 cells by IP1 assay; assay type: functional, cell-based; method in brief: as §2
Mus musculus = assay: Increase in GLP1 level in C57BL/6 mouse at 30 mg/kg, po concurrently dosed with 3 mg/kg, po DPP4 inhibitor PKF275-055 followed by glucose challenge after 1 hr post drug dose; assay type: functional
Method in brief: (§4)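 Male C57BL/6 mice were dosed orally with compound together with a DPP-IV inhibitor. After 1 h they were challenged with oral glucose at 3 g/kg. Active GLP-1 and plasma exposure were measured 30 min later. One-way ANOVA with Dunnett's post-test against the vehicle group.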

[13] = Induction of GLP1 secretion in mouse STC1 cells incubated for 2 hrs by fluorescent bead based ELISA method; assay type: functional, cell-based; conditions: STC-1, 2 h
Method in brief: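 Mouse enteroendocrine STC-1 cells, which express endogenous GPR39, were assayed for GLP-1 secretion over a dose–response run in triplicate. Maximal activity is expressed as fold increase in GLP-1 over the DMSO control.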

[14] = Plasma concentration in C57BL/6 mouse at 30 mg/kg, po concurrently dosed with 3 mg/kg, po DPP4 inhibitor PKF275-055 followed by glucose challenge after 1 hr post drug dose; assay type: ADME, organism-based; method in brief: as §4
[15] = Permeability from apical to basolateral side in human Caco2 cells; assay type: ADME, cell-based; conditions: Caco-2, read-out: permeability
[16] = Protection against cytokine-induced cell death in rat INS-1E cells assessed as caspase 3/7 activity; assay type: functional, cell-based
Method in brief: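 Rat insulinoma INS-1E cells (beta-cell phenotype) were treated with cytokines to induce cell death. Caspase 3/7 activity was the read-out. Dose–response run in triplicate.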

[17] = Clearance in Sprague-Dawley rat at 1 mg/kg, iv administered as single dose; assay type: ADME, organism-based; parameters: dose 1 mg/kg, route intravenous; conditions: in vivo
Method in brief: (§5)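 Sprague–Dawley rats received a single iv dose of 1 mg/kg, with clearance measured, or an oral dose of 3 mg/kg, with bioavailability (F) measured.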

[18] = Oral bioavailability in Sprague-Dawley rat at 3 mg/kg; assay type: ADME, organism-based; conditions: in vivo; method in brief: as §5

SMILES	CLhep predicted [6] [mL/min/kg]	EC50 [8] [nM]	EC50 [9] [nM]	other results
O=S(=O)(NC[C@H]1CC[C@H](CNc2cc(-c3ccccn3)nc(NC3CC3)n2)CC1)c1cccc(F)c1	–	–	–	clearance [1]: 42 mL/min/kg; bioavailability [2]: 25%; EC50 [3]: 3 nM; EC50 (Protein Gpr39 [4]): 1 nM; EC50 [5]: 11 nM
O=S(=O)(NC[C@H]1CC[C@H](CNc2nc(NC3CC3)cc(-c3ccccn3)n2)CC1)c1cccc(F)c1	51.2	–	–	EC50 [3]: 4 nM; EC50 (Protein Gpr39 [4]): 12 nM; EC50 [5]: 202 nM; solubility [7]: < 5 µM
CC(C)(C)CNc1nc(NCC2CC2)cc(-c2ccccn2)n1	–	5000	1500	–
[Cl-].[Cl-].[Zn+2] [ZINC CHLORIDE]	–	–	–	EC50 [10]: 3600 nM; Efficacy [11]: 48%; EC50 (Protein Gpr39 [12]): 4040 nM
COCCNc1nc(NCC2CC2)cc(-c2ccccn2)n1	–	2200	10000	–
CN(C)c1nc(NCC2CC2)cc(-c2ccccn2)n1	–	> 25000	6720	–
CNc1nc(NCC2CC2)cc(-c2ccccn2)n1	–	164	115	–

Continued, in another order:

CLhep predicted [6] [mL/min/kg]	EC50 [8] [nM]	EC50 [9] [nM]	SMILES	other results
> 52.3	25	34	CNc1nc(NC2(c3ccc(Cl)cc3)CCC2)cc(-c2ccccn2)n1	–
33.6	3	8	CNc1nc(NCc2ccc(NS(C)(=O)=O)cc2)cc(-c2ccccn2)n1	EC50 [10]: 180 nM; fold change (FC) (Mus musculus): <2; EC50 [13]: 1300 nM; concentration at 1 h [14]: 2000 nM; Papp A→B [15]: 6.9 ×10⁻⁶ cm/s; Efficacy [11]: 55%; EC50 (Protein Gpr39 [12]): 3 nM; EC50 [16]: 400 nM
–	11	10	CNc1nc(NCC2CCCCC2)cc(-c2ccccn2)n1	–
> 52.3	0.8	0.5	CNc1nc(NCc2ccc(Cl)cc2Cl)cc(-c2ccccn2)n1	–
–	15	3	CNc1nc(NCc2ccc(Cl)cc2)cc(-c2ccccn2)n1	–
34.1	36	185	CNc1nc(NCc2ccc(S(C)(=O)=O)cc2)cc(-c2ccccn2)n1	clearance [17]: 18 mL/min/kg; bioavailability [18]: 45%
